For orientation: pA2 means the negative logarithm of the molar antagonist concentration that doubles the agonist concentration needed for the same response. A high value points to higher antagonist potency.

This assay has as its target T1, Adrenergic receptor alpha-1 (Rattus norvegicus, UniProt P15823+P23944+P43140).
T1 sequence (P15823 whole entry): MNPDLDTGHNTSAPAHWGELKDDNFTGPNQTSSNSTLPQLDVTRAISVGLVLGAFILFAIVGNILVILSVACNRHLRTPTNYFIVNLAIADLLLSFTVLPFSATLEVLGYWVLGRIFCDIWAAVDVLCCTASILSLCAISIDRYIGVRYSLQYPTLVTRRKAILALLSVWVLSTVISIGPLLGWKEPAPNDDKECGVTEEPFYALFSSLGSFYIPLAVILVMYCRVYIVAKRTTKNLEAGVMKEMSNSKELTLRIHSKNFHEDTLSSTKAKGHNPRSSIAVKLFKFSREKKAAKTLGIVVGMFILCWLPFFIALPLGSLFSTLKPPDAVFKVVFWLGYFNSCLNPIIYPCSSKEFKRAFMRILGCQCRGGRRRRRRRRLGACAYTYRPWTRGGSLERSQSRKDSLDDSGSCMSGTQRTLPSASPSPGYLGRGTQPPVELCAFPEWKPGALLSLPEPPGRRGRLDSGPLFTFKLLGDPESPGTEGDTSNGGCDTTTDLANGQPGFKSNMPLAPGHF
T1 sequence (P23944 whole entry): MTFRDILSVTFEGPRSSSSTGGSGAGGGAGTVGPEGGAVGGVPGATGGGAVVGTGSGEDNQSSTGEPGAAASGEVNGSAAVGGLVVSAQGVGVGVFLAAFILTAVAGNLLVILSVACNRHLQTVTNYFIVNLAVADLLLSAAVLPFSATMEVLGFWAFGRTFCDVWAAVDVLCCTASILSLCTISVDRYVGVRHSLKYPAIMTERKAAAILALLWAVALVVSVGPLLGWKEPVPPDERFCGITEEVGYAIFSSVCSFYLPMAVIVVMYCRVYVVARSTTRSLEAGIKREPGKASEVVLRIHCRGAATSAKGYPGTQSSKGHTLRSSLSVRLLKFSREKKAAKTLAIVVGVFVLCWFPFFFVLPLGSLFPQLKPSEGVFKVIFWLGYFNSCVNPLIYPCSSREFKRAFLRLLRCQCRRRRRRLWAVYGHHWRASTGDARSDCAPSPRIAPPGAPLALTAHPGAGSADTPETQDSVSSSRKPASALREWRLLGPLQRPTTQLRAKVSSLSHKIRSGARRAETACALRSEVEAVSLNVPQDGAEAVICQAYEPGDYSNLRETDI
T1 sequence (P43140 whole entry): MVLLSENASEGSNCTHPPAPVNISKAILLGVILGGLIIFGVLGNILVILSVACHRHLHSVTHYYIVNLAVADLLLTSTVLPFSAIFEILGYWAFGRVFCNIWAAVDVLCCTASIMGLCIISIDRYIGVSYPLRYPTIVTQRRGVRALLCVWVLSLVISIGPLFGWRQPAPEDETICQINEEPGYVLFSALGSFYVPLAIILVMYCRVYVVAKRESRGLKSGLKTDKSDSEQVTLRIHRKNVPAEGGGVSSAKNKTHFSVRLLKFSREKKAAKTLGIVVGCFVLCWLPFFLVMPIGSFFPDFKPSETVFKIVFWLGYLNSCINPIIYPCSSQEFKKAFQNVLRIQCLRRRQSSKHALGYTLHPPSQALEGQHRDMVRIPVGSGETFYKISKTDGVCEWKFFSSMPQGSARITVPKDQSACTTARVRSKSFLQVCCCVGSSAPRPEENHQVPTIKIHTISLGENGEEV
Nature of the assay: Alpha adrenergic receptor activity in rat aorta. The class given is tissue-based. In a few lines: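 Rat aortic strips held at 2 g resting tension, stabilized about 1 h. Propranolol 10^-6 M for 30 min to block β-receptors. Isometric contraction recorded. Tissues primed with an agonist level giving 70-80% of maximal response, then washed every 15 min for 60 min. Two cumulative norepinephrine curves (10^-10–10^-7 M), with ascorbic acid 1.13 × 10^-5 M present, run before and after 30 min antagonist preincubation. One antagonist concentration per preparation. Reported as pA2.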
The molecule `COc1ccc(CCN(C)CC(=O)NC(c2ccccc2)C2CCCCC2)cc1OC.O=C(O)C(=O)O` (stereo not drawn) gave a pA2 of 6.5.

The molecule `CN(CC(=O)NC(c1ccccc1)C1CCCCC1)CC1COc2ccccc2O1.O=C(O)C(=O)O` (stereo not drawn) had a pA2 of 6.15. Molecule `O=C(NCc1ncc[nH]1)C(c1ccccc1)C1CCCCC1.O=C(O)C(=O)O` (stereo not drawn) displayed a pA2 of 5.2. Regarding `O=C(CCc1ncc[nH]1)NC(c1ccccc1)C1CCCCC1.O=C(O)C(=O)O` (stereo not drawn), the pA2 came out at 4.2. The figure for `O=C(CC1=NCCN1)NC(c1ccccc1)C1CCCCC1.O=C(O)C(=O)O` (stereo not drawn) is 5.8.

In turn, `O=C(NCCC1=NCCN1)C(c1ccccc1)C1CCCCC1.O=C(O)C(=O)O` (stereo not drawn) had a pA2 of 5.7.

In turn, `O=C(NCCN1CCOCC1)C(c1ccccc1)C1CCCCC1.O=C(O)C(=O)O` (stereo not drawn) returned a pA2 of 4.5. Regarding `O=C(Cc1ncc[nH]1)NC(c1ccccc1)C1CCCCC1.O=C(O)C(=O)O` (stereo not drawn), the pA2 worked out at 5.9. In turn, `O=C(NCCN1CCCCC1)C(c1ccccc1)C1CCCCC1.O=C(O)C(=O)O` (stereo not drawn) displayed a pA2 of 6.

Turning to `O=C(NCCc1ncc[nH]1)C(c1ccccc1)C1CCCCC1.O=C(O)C(=O)O` (stereo not drawn), the pA2 was 5.4. Molecule `O=C(CCC1=NCCN1)NC(c1ccccc1)C1CCCCC1.O=C(O)C(=O)O` (stereo not drawn) registered a pA2 of 5.4.

For the molecule `Cl.O=C(NC1CCCCN1)C(c1ccccc1)C1CCCCC1` (stereo not drawn), the pA2 was determined as 5.5. For `CCN(CC)CCNC(=O)C(c1ccccc1)C1CCCCC1.Cl` (stereo not drawn), the pA2 was 5.4. As for `Cl.O=C(NCC1=NCCN1)C(c1ccccc1)C1CCCCC1` (stereo not drawn), the pA2 is on record as 6.1. For `NCC(=O)NC(c1ccccc1)C1CCCCC1.O=C(O)/C=C\C(=O)O` (stereo not drawn), the pA2 is reported as 4.5.

`O=C(NCc1c[nH]cn1)C(c1ccccc1)C1CCCCC1.O=C(O)/C=C\C(=O)O` (stereo not drawn) registered a pA2 of 4.1. The figure for `CN(CC(=O)NC(c1ccccc1)C1CCCCC1)C1CCCCC1.O=C(O)/C=C\C(=O)O` (stereo not drawn) is 6.7; for `CN(C(=O)CNC1CCCCC1)C(c1ccccc1)C1CCCCC1.O=C(O)/C=C\C(=O)O` (stereo not drawn) it is 5.3.

With `O=C(CNCC1COc2ccccc2O1)NC(c1ccccc1)C1CCCCC1.O=C(O)/C=C\C(=O)O` (stereo not drawn), the pA2 amounted to 6. The result for `O=C(Cc1c[nH]cn1)NC(c1ccccc1)C1CCCCC1.O=C(O)/C=C\C(=O)O` (stereo not drawn) reads 5.3. `COc1ccccc1N1CCN(CCC(=O)NC(c2ccccc2)C2CCCCC2)CC1.O=C(O)/C=C\C(=O)O` (stereo not drawn) returned a pA2 of 6. In the case of `CN(CC(=O)N(C)C(c1ccccc1)C1CCCCC1)C1CCCCC1.O=C(O)/C=C\C(=O)O` (stereo not drawn), the pA2 is given as 4.5.

For the molecule `O=C(NCCNC1CCCCC1)C(c1ccccc1)C1CCCCC1` (stereo not drawn), the pA2 came out at 6.6.

`O=C(CNC1CCCCC1)NC(c1ccccc1)C1CCCCC1` (stereo not drawn) had a pA2 of 6.5. Take `CCN(CC)CC(=O)NC(c1ccccc1)C1CCCCC1` (stereo not drawn): the pA2 was 6. On to `O=C(CCCNC1CCCCC1)NC(c1ccccc1)C1CCCCC1` (stereo not drawn), for which the pA2 was 5.8. For the molecule `O=C(CCNC1CCCCC1)NC(c1ccccc1)C1CCCCC1` (stereo not drawn), the pA2 was 6.1. The result for `C1CCC(C(CC2CCCCN2)C2CCCCC2)CC1` (stereo not drawn) [PERHEXILINE] reads 6.7.

For the origin of these results see ChEMBL document CHEMBL1124018, “Synthesis and pharmacological properties of "soft drug" derivatives related to perhexiline” (J Med Chem, 1988).
